# Calls of active or inactive are those of the source. The calls are words filed in the database; no cut-off is given here.
# Experiments:
# Candida tropicalis [1] = test: Antifungal activity against Candida tropicalis CECT 11901 at 100 ug/mL after 24 hrs by AFSTEUCAST assay; format: functional, organism-based
# Aspergillus fumigatus = test: Antifungal activity against Aspergillus fumigatus ATCC 204305 after 48 hrs by CLSI M38-A assay; conditions: ATCC 204305, 48 h
# Vero [2] = test: Selectivity index, ratio of IC50 for green monkey Vero cells over IC50 for human HeLa cells; format: functional
# Outline: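 Selectivity index is the Vero IC50 divided by the HeLa IC50. Both IC50s come from the 48 h MTT assay, each from linear-regression dose-effect curves.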
# Aspergillus terreus = test: Antifungal activity against Aspergillus terreus CDC 317 at 100 ug/mL after 48 hrs by CLSI M38-A assay
# HeLa = test: Cytotoxicity against human HeLa cells after 48 hrs by MTT assay; format: functional, cell-based
# Outline: (§1)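 MTT colorimetric assay. HeLa (ATCC CCL-2) and Vero (ATCC CCL-81) cells were grown in MEM with 10% FBS at 37 °C, 5% CO2, then seeded at 1.5×10^4 (HeLa) or 1.25×10^4 (Vero) cells/well. Compound dilutions were added after 24 h and incubated 48 h more. Cell controls had 0.05% DMSO; vincristine was the reference. IC50 came from linear-regression dose-effect curves, mean ± S.E.M. of at least four dilutions in quadruplicate.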
# Trichophyton rubrum = test: Antifungal activity against Trichophyton rubrum ATCC 28188 after 6 days by CLSI M38-A assay; conditions: ATCC 28188, 6 days
# Aspergillus flavus = test: Antifungal activity against Aspergillus flavus ATCC 204304 at 100 ug/mL after 48 hrs by CLSI M38-A assay
# Vero [3] = test: Cytotoxicity against african green monkey Vero cells after 48 hrs by MTT assay; format: cell-based; conditions: Chlorocebus sabaeus; outline: as §1
# Candida albicans [4] = test: Antifungal activity against Candida albicans ATCC 10231 at 100 ug/mL after 24 hrs by AFSTEUCAST assay; format: functional, organism-based
# Candida parapsilosis [5] = test: Antifungal activity against Candida parapsilosis ATCC 22019 at 100 ug/mL after 24 hrs by AFSTEUCAST assay; format: functional, organism-based
# Pichia kudriavzevii [6] = test: Antifungal activity against Candida krusei ATCC 6258 at 100 ug/mL after 24 hrs by AFSTEUCAST assay; format: functional, organism-based
# Fusarium oxysporum = test: Antifungal activity against Fusarium oxysporum ATCC 48112 after 48 hrs by CLSI M38-A assay; conditions: ATCC 48112, 48 h
# [7] = tested on: Trichophyton mentagrophytes; test: Antifungal activity against Trichophyton mentagrophytes ATCC 24198 after 6 days by CLSI M38-A assay; conditions: ATCC 24198, 6 days
# B16 = test: Cytotoxicity against mouse B16 cells; format: functional, cell-based
# SNU1 = test: Cytotoxicity against human SNU1 cells; format: functional, cell-based
# Candida albicans [8] = test: Antifungal activity against Candida albicans ATCC 10231 at 12.5 ug/mL after 24 hrs by AFSTEUCAST assay; format: functional, organism-based
# KB = test: Cytotoxicity against human KB cells; format: functional; conditions: read-out: ED50 (the source's name)
# Candida tropicalis [9] = test: Antifungal activity against Candida tropicalis CECT 11901 at 12.5 ug/mL after 24 hrs by AFSTEUCAST assay; format: functional, organism-based
# Candida parapsilosis [10] = test: Antifungal activity against Candida parapsilosis ATCC 22019 at 6.25 ug/mL after 24 hrs by AFSTEUCAST assay; format: functional, organism-based
# Human alphaherpesvirus 1 = test: Antiviral activity against HSV1 infected in Vero cells assessed reduction factor at 12.5 ug/ml after 36 hrs by end-point titration technique relative to control; format: functional
# Outline: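 HSV-1 (CDC) end-point titration on Vero cells. Two-fold compound dilutions were mixed with one infection dose of virus (TCID50/0.1 mL) for 0.5 h at 37 °C. The mixture was added to confluent monolayers and incubated 36 h at 37 °C, 5% CO2. Reduction factor is the virus titer without compound divided by the titer with compound.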
# P388 = test: Cytotoxicity against mouse P388 cells; format: functional, cell-based
# Pichia kudriavzevii [11] = test: Antifungal activity against Candida krusei ATCC 6258 at 6.25 ug/mL after 24 hrs by AFSTEUCAST assay; format: functional, organism-based
MIC (Aspergillus fumigatus),MIC (Trichophyton rubrum),MIC (Fusarium oxysporum),MIC [7],Compound,Activity (Candida tropicalis [1]),Selectivity Index (Vero [2]),IC50 (HeLa),IC50 (Vero [3]),Activity (Candida albicans [4]),Activity (Candida parapsilosis [5]),Activity (Pichia kudriavzevii [6]),other results
50 µg/mL,50 µg/mL,> 100 µg/mL,39.7 µg/mL,CON(C)C(=O)C[C@H]1[C@@]2(C)CCCC(C)(C)[C@@H]2CC[C@]1(C)O [WEINREB'S AMIDE],inactive,1.23,66.8 µg/mL,82 µg/mL,inactive,inactive,inactive,Activity (Aspergillus terreus): inactive; Activity (Aspergillus flavus): inactive
> 100 µg/mL,50 µg/mL,> 100 µg/mL,19.8 µg/mL,C=C1CC[C@H]2C(C)(C)CCC[C@]2(C)[C@H]1CC(=O)N(C)OC,inactive,2.69,11.7 µg/mL,31.5 µg/mL,inactive,inactive,inactive,
2 µg/mL,,,,C[C@@H]1[C@H](O)[C@@H](C)/C=C/C=C/C=C/C=C/C=C/C=C/C=C/[C@H](O[C@@H]2O[C@H](C)[C@@H](O)[C@H](N)[C@@H]2O)C[C@@H]2O[C@](O)(C[C@@H](O)C[C@@H](O)[C@H](O)CC[C@@H](O)C[C@@H](O)CC(=O)O[C@H]1C)C[C@H](O)[C@H]2C(=O)O [AMPHOTERICIN B],,,,,,,,
79.4 µg/mL,0.62 µg/mL,19.8 µg/mL,1.24 µg/mL,C=C1CC[C@H]2C(C)(C)CCC[C@]2(C)[C@H]1C/C=C(\C=O)CC=O (mixture of isomers) [LABDADIENEDIAL],Active,0.67,19.5 µg/mL,13.1 µg/mL,Active,Active,Active,IC50 (B16): 41.2 µg/mL; IC50 (SNU1): 12 µg/mL; Activity (Aspergillus terreus): inactive; Activity (Candida albicans [8]): Active; Activity (Aspergillus flavus): inactive; EC50 (KB): 40 µg/mL; Activity (Candida tropicalis [9]): Active; Activity (Candida parapsilosis [10]): Active; Activity (Human alphaherpesvirus 1): 100; IC50 (P388): 4.1 µg/mL; Activity (Pichia kudriavzevii [11]): Active
,,,,CC[C@]1(O)C[C@H]2CN(CCc3c([nH]c4ccccc34)[C@@](C(=O)OC)(c3cc4c(cc3OC)N(C=O)[C@H]3[C@@](O)(C(=O)OC)[C@H](OC(C)=O)[C@]5(CC)C=CCN6CC[C@]43[C@@H]65)C2)C1 [VINCRISTINE],,22,0.05 µg/mL,1.1 µg/mL,,,,
,< 0.078 µg/mL,,0.0312 µg/mL,CN(C/C=C/C#CC(C)(C)C)Cc1cccc2ccccc12 [TERBINAFINE],,,,,,,,
> 100 µg/mL,> 100 µg/mL,> 100 µg/mL,> 100 µg/mL,C=C1CC[C@H]2C(C)(C)CCC[C@]2(C)[C@H]1C/C=C(/CC(=O)OC)C(=O)OC,inactive,2.32,14.5 µg/mL,33.7 µg/mL,inactive,inactive,inactive,
> 100 µg/mL,> 100 µg/mL,> 100 µg/mL,> 100 µg/mL,C=C1CC[C@H]2C(C)(C)CCC[C@]2(C)[C@H]1C/C=C(\CO)CCO,inactive,0.42,91 µg/mL,38 µg/mL,inactive,inactive,inactive,
0.17 µg/mL,,,,CCC(C)n1ncn(-c2ccc(N3CCN(c4ccc(OCC5COC(Cn6cncn6)(c6ccc(Cl)cc6Cl)O5)cc4)CC3)cc2)c1=O (stereo not given) [ITRACONAZOLE],,,,,,,,
> 100 µg/mL,> 100 µg/mL,> 100 µg/mL,> 100 µg/mL,C=C1CC[C@H]2C(C)(C)CCC[C@]2(C)[C@H]1C/C=C(/CC(=O)O)C(=O)O,inactive,0.46,84.5 µg/mL,39 µg/mL,inactive,inactive,inactive,
> 100 µg/mL,31.5 µg/mL,> 100 µg/mL,31.5 µg/mL,C=C1CCC2C(C)(C)CCC[C@]2(C)[C@H]1CC=O (stereo not given in full),inactive,4.11,2.6 µg/mL,10.7 µg/mL,inactive,inactive,inactive,IC50 (B16): 30.8 µg/mL; IC50 (SNU1): 3.9 µg/mL; IC50 (P388): 0.16 µg/mL

# — ChEMBL document CHEMBL1240463, “Synthesis and biological evaluation of (+)-labdadienedial, derivatives and precursors from (+)-sclareolide” (Eur J Med Chem, 2010)
